Experimental data: ChEMBL document CHEMBL3085730, “Skeletal hybridization and PfRIO-2 kinase modeling for synthesis of α-pyrone analogs as anti-malarial agent” (Eur J Med Chem, 2013)
The source made the active and inactive calls. No cut-off for these calls is given here.

Tests used:
[1] = tested on: Plasmodium falciparum; experiment: Antimalarial activity against ring-stage Plasmodium falciparum 3D7 assessed as schizonticidal activity after 42 hrs; type: functional, organism-based; conditions: 3D7, 42 h
Summary of the method: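 Ring-stage P. falciparum 3D7-parasitised cells exposed to compound for 42 h. Blood smears scored for maturation of rings into trophozoites and schizonts. IC50 derived from schizont inhibition by regression analysis.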

[2] = tested on: Plasmodium falciparum; experiment: Parasitocidal activity against ring-stage Plasmodium falciparum 3D7 assessed as minimum killing concentration incubated for 42 hrs followed by compound washout measured 72 hrs post infection in hematocrit; type: functional
Summary of the method: (§1)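 After drug exposure, compound removed and cultures washed 3 times with Albumax II-free RPMI-1640. Cultures then incubated a further 72 h in complete medium with fresh hematocrit. RBCs containing viable parasite counted on thin smear to class inhibition as parasitostatic or parasitocidal.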

[3] = tested on: Plasmodium falciparum; experiment: Antimalarial activity against Plasmodium falciparum 3D7 assessed as intracellular ROS generation relative to untreated control; type: functional
Summary of the method: (§2)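 Parasite cultures treated with a sub-lethal concentration of compound. Intracellular ROS measured with the fluorescent probe 2',7'-dichlorofluorescein diacetate. Lipid peroxidation measured by a previously described method. Each index expressed as fold change ± SD versus untreated culture.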

[4] = tested on: Plasmodium falciparum; experiment: Antimalarial activity against Plasmodium falciparum 3D7 assessed as lipid peroxidation after 48 hrs by spectrophotometry relative to untreated control; type: functional; summary of the method: as §2
[5] = tested on: Plasmodium falciparum; experiment: Parasitostatic activity against ring-stage Plasmodium falciparum 3D7 assessed as minimum killing concentration incubated for 42 hrs followed by compound washout measured 72 hrs post infection in hematocrit; type: functional, organism-based; summary of the method: as §1

| Structure (SMILES) | IC50 [1] | Activity [2] | fold change (FC) [3] | fold change (FC) [4] | Activity [5] |
| --- | --- | --- | --- | --- | --- |
| Cc1ccc(NC(=O)c2c(N3CCCCC3)cc(-c3ccccc3)oc2=O)cc1 | 0.859 µM | 1 µM | 1.66 | 11.03 | – |
| COc1ccc(-c2cc(N3CCN(C)CC3)c(C(=O)Nc3ccc(O)cc3)c(=O)o2)cc1 | 1.57 µM | – | 1.99 | 4.88 | inactive |
| O=C(Nc1ccc(O)cc1)c1c(N2CCCCC2)cc(-c2ccccc2)oc1=O | 0.765 µM | 1.99 µM | 1.2 | 9.03 | – |
| Cc1ccc(NC(=O)c2c(O)cc(-c3ccccc3)oc2=O)cc1 | 1.42 µM | 38.9 µM | – | – | – |
| O=C(Nc1ccc(Br)cc1)c1c(N2CCCCC2)cc(-c2ccccc2)oc1=O | 0.337 µM | 0.21 µM | 1.87 | 4.49 | – |
| O=C(Nc1ccc(F)cc1)c1c(O)cc(-c2ccccc2)oc1=O | 0.9 µM | 2.39 µM | – | – | – |
| O=C(Nc1ccc(Br)cc1)c1c(O)cc(-c2ccccc2)oc1=O | 0.75 µM | 3.9 µM | – | – | – |
